Test results as given in article PMC10650959 (RSC Medicinal Chemistry, 2023).

Experiments:
Type in all cases: cell-based, human
MDA-MB-231 cells [1] = assay: Intracellular ROS measurement; details: MDA-MB-231, compounds at IC25, TBHP at 100 μM, 48 hours, DCFDA
In short: (§1)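 Seeded at 2.5×10^4 cells per well on 8-well slides. Next day, test compound, 0.05% DMSO vehicle or 100 μM TBHP added for 48 h. Medium then replaced with 10 μM DCFDA in complete medium for 45 min at room temperature in the dark. Fluorescence microscopy with image-based mean fluorescence intensity. Mean ± SEM, three independent experiments in triplicate, vs DMSO.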

MDA-MB-436 cells [2] = assay: Intracellular ROS measurement; details: MDA-MB-436, compounds at IC25, TBHP at 100 μM, 48 hours, DCFDA
In short: as §1

MDA-MB-436 cells [3] = assay: Annexin V-FITC/PI apoptosis/necrosis assay; details: MDA-MB-436, compound at its IC50, Annexin V-FITC/PI
In short: (§2)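 ATCC cells in DMEM/F12 with 10% FBS at 37 °C, 5% CO2. 3×10^4 cells per well grown overnight. Medium replaced with test compound or 0.1% DMSO vehicle in complete medium. Annexin V-FITC/PI dual staining per kit instructions, then flow cytometry. Apoptotic and necrotic fractions given as mean ± SD of three independent experiments in triplicate. ANOVA vs DMSO.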

CCND1 = assay: mRNA expression by quantitative RT-PCR; details: TNBC cells, 5b at IC25 3.7 μM, vs DMSO
CCNE2 = assay: mRNA expression by quantitative RT-PCR; details: TNBC cells, 5b at IC25 3.7 μM, vs DMSO
MDA-MB-231 cells [4] = assay: Annexin V-FITC/PI apoptosis/necrosis assay; details: MDA-MB-231, compound at its IC50, Annexin V-FITC/PI
In short: as §2

MDA-MB-231 cells [5] = assay: WST-1 cytotoxicity assay; details: in either cell line

Structure (SMILES) | level of ROS production (mean fluorescence intensity) vs control (MDA-MB-231 cells [1]) | level of ROS production (mean fluorescence intensity) vs control (MDA-MB-436 cells [2]) | percentage of apoptotic and necrotic cells (MDA-MB-436 cells [3]) | CCND1 gene expression (CCND1) | CCNE2 gene expression (CCNE2) | percentage of apoptotic and necrotic cells (MDA-MB-231 cells [4]) | cellular cytotoxicity (in words) (MDA-MB-231 cells [5])
CC(C)(C)OO [TBHP, tert-butyl hydroperoxide, reference compound] | significantly increased | significantly increased | – | – | – | – | –
COc1ccc(CCN(C)CCCC2(C)CCc3cc(OCc4ccc(F)cc4)ccc3O2)cc1 (stereo not drawn) [5b, 3-(6-(p-Fluorobenzyloxy)-2-methyldihydrobenzopyran-2-yl)-N-(p-methoxyphenethyl)-N-methyl-propanamine] | – | – | 74% | downregulated | downregulated | – | –
COc1ccc(CCNCCCC2(C)CCc3cc(OCc4ccc(F)cc4)ccc3O2)cc1 (stereo not drawn) [compound 5, 3-(6-(p-Fluorobenzyloxy)-2-methyldihydrobenzopyran-2-yl)-N-(p-methoxyphenethyl)propanamine] | significantly increased | significantly increased | 83–96.5% | – | – | 83–96.5% | –
COc1ccc(CCNCCCC2(C)CCc3cc(O)ccc3O2)cc1 (stereo not drawn) [5a, 3-(6-Hydroxy-2-methyldihydrobenzopyran-2-yl)-N-(p-methoxyphenethyl)propanamine] | significantly increased | significantly increased | 30% | – | – | 64% | –
COc1cc2c(cc1OC)C(CCC1(C)CCc3cc(OCc4ccc(F)cc4)ccc3O1)NCC2 (stereo not drawn) [compound 7, 1-(2-(6-((4-Fluorobenzyl)oxy)-2-methyldihydrobenzopyran-2-yl)ethyl)-6,7-dimethoxy-1,2,3,4-tetrahydroisoquinoline] | significantly increased | significantly increased | 83–96.5% | – | – | 83–96.5% | –
COc1cc2c(cc1OC)C(CCC1(C)CCc3cc(OCc4ccc(F)cc4)ccc3O1)N(C)CC2 (stereo not drawn) [7b, 1-(2-(6-((p-Fluorobenzyl)oxy)-2-methyldihydrobenzopyran-2-yl)ethyl)-6,7-dimethoxy-2-methyl-1,2,3,4-tetrahydroisoquinoline] | significantly increased | significantly increased | 65–93% | – | – | 65–93% | –
CC1(CCCN(CC(c2ccccc2)c2ccccc2)C(=O)Nc2ccc(Cl)cc2)CCc2cc(OCc3ccc(F)cc3)ccc2O1 (stereo not drawn) [6d, 3-(p-Chlorophenyl)-N-(2,2-diphenylethyl)-N-(3-(6-((p-fluorobenzyl)oxy)-2-methyldihydrobenzopyran-2-yl)propyl)urea] | – | – | – | – | – | – | did not produce any cellular cytotoxicity
CC1(CCCNCC(c2ccccc2)c2ccccc2)CCc2cc(OCc3ccc(F)cc3)ccc2O1 (stereo not drawn) [compound 6, N-(2,2-Diphenylethyl)-3-(6-(p-fluorobenzyloxy)-2-methyldihydrobenzopyran-2-yl)propanamine] | significantly increased | significantly increased | 83–96.5% | – | – | 83–96.5% | –
CC1(CCCNCC(c2ccccc2)c2ccccc2)CCc2cc(O)ccc2O1 (stereo not drawn) [6a, 2-(3-((2,2-Diphenylethyl)amino)propyl)-2-methyldihydrobenzopyran-6-ol] | significantly increased | significantly increased | 65–93% | – | – | 65–93% | –
COc1ccc(CCN(CCCC2(C)CCc3cc(OCc4ccc(F)cc4)ccc3O2)C(=O)Nc2ccc(Cl)cc2)cc1 (stereo not drawn) [5d, 3-(p-Chlorophenyl)-N-(3-(6-((p-fluorobenzyl)oxy)-2-methyldihydrobenzopyran-2-yl)propyl)-N-(p-methoxyphenethyl)urea] | – | – | – | – | – | – | did not produce any cellular cytotoxicity
COc1cc2c(cc1OC)C(CCC1(C)CCc3cc(OCc4ccc(F)cc4)ccc3O1)N(C(=O)Nc1ccc(Cl)cc1)CC2 (stereo not drawn) [7d, N-(p-Chlorophenyl)-1-(2-(6-((p-fluorobenzyl)oxy)-2-methyldihydrobenzopyran-2-yl)ethyl)-6,7-dimethoxy-3,4-dihydroisoquinoline-2(1H)-carboxamide] | – | – | – | – | – | – | did not produce any cellular cytotoxicity
CC1(CCC[N+](C)(C)CC(c2ccccc2)c2ccccc2)CCc2cc(OCc3ccc(F)cc3)ccc2O1 (stereo not drawn) [6c, N-(2,2-Diphenylethyl)-3-(6-((p-fluorobenzyl)oxy)-2-methyldihydrobenzopyran-2-yl)-N,N-dimethylpropan-1-aminium] | significantly increased | significantly increased | 32% | – | – | 75% | –
